Experimental findings from ChEMBL document CHEMBL1944538, “Synthetic peptides derived from the sequence of a lasso peptide microcin J25 show antibacterial activity” (Bioorg Med Chem, 2012) are described below.

What is called MBC is the smallest concentration meeting the test's criterion for killing. A word on the MIC: it is the lowest concentration that inhibits growth of the organism.

≈ marks a conversion by molar mass, not a printed value. Calls of active or inactive are those of the source. Positions of bridges follow the written chain, without caps; N, C: chain ends. Residues, ends and D or L forms follow the SMILES beside them. Bounds are passed on as bounds.

In data set [1] the test system is Salmonella enteritidis. Nature of the data set: Antibacterial activity against Salmonella enteritidis ATCC 13076 up to 250 uM after 24 hrs by liquid growth inhibition assay. Type of data set: functional, organism-based. To be noted: Salmonella enterica subsp. enterica serovar Enteritidis. The essentials:
(§1)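 Liquid broth microdilution in LB. Peptide stocks were made in 20% methanol/water (1 or 2.5 mM), then serially doubled in water to final 0.01–100 or 0.5–250 µM. Inoculum was diluted to OD620 0.02–0.05. Plates ran 24 h at 37 °C and were read at OD620. MIC was the lowest concentration giving 100% growth inhibition (0.05 AU). Triplicate wells, three repeat experiments.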

In data set [2] the test system is Salmonella enteritidis. Nature of the data set: Antibacterial activity against Salmonella enteritidis AFLB 81 up to 250 uM after 24 hrs by liquid growth inhibition assay. The class given is functional, organism-based. The following applies: Salmonella enterica subsp. enterica serovar Enteritidis. The essentials:
as §1

Data set [3] relates to Salmonella enterica subsp. enterica serovar Newport. Briefly: Antibacterial activity against Salmonella newport clinical isolate up to 250 uM after 24 hrs by liquid growth inhibition assay. Type of data set: functional. The essentials: as §1
For data set [4], the system named is Staphylococcus aureus. Nature of the data set: Antibacterial activity against Staphylococcus aureus ATCC 6538. Type of data set: functional, organism-based.
Data set [5] has as its system Escherichia coli. Nature of the data set: Antibacterial activity against Escherichia coli DH5alpha up to 250 uM after 24 hrs by liquid growth inhibition assay. Type of data set: functional, organism-based. The following applies: DH5[alpha]. In outline: as §1
The subject of data set [6] is Salmonella typhimurium. Nature of the data set: Antibacterial activity against Salmonella Typhimurium ATCC 13311 up to 250 uM after 24 hrs by liquid growth inhibition assay. The class given is functional, organism-based. The following applies: Salmonella enterica subsp. enterica serovar Typhimurium. In outline: as §1
The test system of data set [7] is Salmonella paratyphi. Nature of the data set: Antibacterial activity against Salmonella paratyphi up to 250 uM after 24 hrs by liquid growth inhibition assay. Type of data set: functional, organism-based. To be noted: Salmonella enterica subsp. enterica serovar Paratyphi A.
The subject of data set [8] is Escherichia coli. Briefly: Antibacterial activity against Escherichia coli MC4100 up to 250 uM after 24 hrs by liquid growth inhibition assay. Type of data set: functional, organism-based. In outline:
as §1

The subject of data set [9] is Salmonella enteritidis. Briefly: Antibacterial activity against Salmonella enteritidis AFLB 41 up to 250 uM after 24 hrs by liquid growth inhibition assay. Type of data set: functional, organism-based. The following applies: Salmonella enterica subsp. enterica serovar Enteritidis. The essentials: as §1
The test system of data set [10] is Enterococcus faecalis. Nature of the data set: Antibacterial activity against Enterococcus faecalis ATCC 19433. Type of data set: functional, organism-based.
Data set [11] deals with Salmonella enterica subsp. enterica serovar Choleraesuis. Nature of the data set: Antibacterial activity against Salmonella choleraesuis ATCC 10708 up to 250 uM after 24 hrs by liquid growth inhibition assay. Type of data set: functional.
Data set [12] deals with Salmonella enteritidis. Briefly: Antibacterial activity against Salmonella enteritidis PT8 up to 250 uM after 24 hrs by liquid growth inhibition assay. The class given is functional, organism-based. To be noted: Salmonella enterica subsp. enterica serovar Enteritidis. The essentials:
as §1

Data set [13] relates to Salmonella typhimurium. Nature of the data set: Antibacterial activity against Salmonella Typhimurium AFLB 25 up to 250 uM after 24 hrs by liquid growth inhibition assay. To be noted: Salmonella enterica subsp. enterica serovar Typhimurium. Type of data set: functional, organism-based. The essentials:
as §1

Data set [14] in a line: Cytotoxicity against human MCF7 cells assessed as cell viability at 0.3 to 100 uM after 24 hrs by MTT assay. To be noted: read-out: Activity. Type of data set: cell-based. The essentials: (§2)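 MTT assay. MDA-MB-435 cells were kept in RPMI 1640 and MCF7 cells in DMEM, both with 10% FBS, penicillin and streptomycin, at 37 °C and 5% CO2. Cells were seeded at 1×10^4/well and grown 24 h. Samples came from 1 mM stocks in 10% DMSO/water, twofold diluted to 0.3125–100 µM, and applied for 24 h. MTT (5 mg/mL) was added for 3.5 h, then DMSO solubilization and A570. Viability is relative to untreated cells; triplicate, mean.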
A general note: Formazan colour is commonly taken as a measure of viable cells.

In data set [15] the test system is Salmonella enteritidis. Nature of the data set: Antibacterial activity against Salmonella enteritidis AFLB 11 up to 250 uM after 24 hrs by liquid growth inhibition assay. The class given is functional, organism-based. To be noted: Salmonella enterica subsp. enterica serovar Enteritidis. The essentials:
as §1

Data set [16] is described as follows: Cytotoxicity against human MDA-MB-435 cells assessed as cell viability at 0.3 to 100 uM after 24 hrs by MTT assay. Type of data set: cell-based. To be noted: read-out: Activity. The essentials:
as §2

For data set [17], the system named is Salmonella enterica subsp. enterica serovar Montevideo. Briefly: Antibacterial activity against Salmonella montevideo 20 up to 250 uM after 24 hrs by liquid growth inhibition assay. Type of data set: functional. In outline:
as §1

Data set [18] has as its system Salmonella enterica subsp. enterica serovar Heidelberg. Nature of the data set: Antibacterial activity against Salmonella heidelberg ATCC 8326 up to 250 uM after 24 hrs by liquid growth inhibition assay. The class given is functional. The essentials:
as §1

Data set [19] in a line: Stability of the compound at 200 uM after overnight incubation by spot on lawn method in the presence of chymotrypsin. The class given is ADME.
Data set [20] is described as follows: Bactericidal activity against Salmonella newport clinical isolate after 24 hrs. The class given is functional, Salmonella enterica subsp. enterica serovar Newport. The following applies: Salmonella enterica. The essentials:
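For MBC, 10 µL from each clear well of the 24 h, 37 °C LB broth-dilution plate was spread on LB agar and incubated 24 h at 37 °C. MBC was the lowest concentration giving no growth on agar.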

A short description of data set [21]: Antibacterial activity against Salmonella newport clinical isolate after 24 hrs by liquid growth inhibition assay. Type of data set: functional, Salmonella enterica subsp. enterica serovar Newport. The following applies: Salmonella enterica. The essentials: as §1
Data set [22] can be described thus: Stability of the compound at 150 uM after 30 mins by RP-HPLC analysis in the presence of pepsin. Type of data set: ADME. To be noted: 0.5 h. In outline: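 Peptide (150 µM) was incubated at 37 °C with pepsin (4% w/w) in 0.1 N HCl. Aliquots taken at 0 and 30 min were quenched into 0.1 N NaOH/70% methanol and centrifuged. Supernatant was analysed by C18 RP-HPLC (15–50% isopropanol/water, 0.05% TFA, 35 min, UV 220 nm). Fragments were identified by MALDI-TOF.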

The subject of data set [23] is Salmonella enterica subsp. enterica serovar Newport. Nature of the data set: Inhibition of oxygen consumption in Salmonella newport clinical isolate at 30 uM after 35 mins by Gilson Clarke oxygraph analysis. The class given is functional. In outline: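 Cells were held 35 min at 37 °C with peptide at the stated concentration. Respiration rate over the next 5 min was measured polarographically with a Clark electrode oxygraph at 37 °C. Results are percent of a peptide-free control; three independent experiments, mean ± SD.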

Data set [24] is described as follows: Thermostability in boiling water after 3 hrs. Type of data set: physicochemical. The following applies: buffer.

As for `CC[C@H](C)[C@H](NC(=O)[C@@H]1CCCN1C(=O)CNC(=O)CNC(=O)[C@H](CCCNC(=N)N)NC(=O)CNC(=O)[C@@H](NC(=O)[C@H](Cc1ccccc1)NC(=O)[C@H](Cc1ccc(O)cc1)NC(=O)[C@@H]1CSSC[C@H](N)C(=O)NCC(=O)N[C@@H](C)C(=O)N[C@@H](Cc2ccccc2)C(=O)N[C@@H](Cc2cnc[nH]2)C(=O)N[C@@H](C(C)C)C(=O)N2CCC[C@H]2C(=O)N1)C(C)C)C(=O)N[C@@H](CO)C(=O)N[C@@H](Cc1ccccc1)C(=O)O` (H-CGAFHVPCYFVGRGGPISF-OH; disulfide 1-8), the result in data set [1], in [2], in [3], in data set [4], in [5] and in [6] was inactive. The outcome in data set [7], in [8], in data set [9], in [10], in data set [11] and in data set [12] was inactive. The result in [13], in [15], in data set [17] and in data set [18] was inactive. Moreover, the viability at 24 h, up to 100 µM in data set [14] and in data set [16] was more than 90% each time.

`CC[C@H](C)[C@H](NC(=O)[C@@H]1CCCN1C(=O)[C@@H](NC(=O)CNC(=O)[C@H](CCCNC(=N)N)NC(=O)CNC(=O)[C@@H](NC(=O)[C@H](Cc1ccccc1)NC(=O)[C@H](Cc1ccc(O)cc1)NC(=O)[C@@H]1CSSC[C@H](N)C(=O)NCC(=O)N[C@@H](C)C(=O)NCC(=O)N[C@@H](Cc2ccccc2)C(=O)N[C@@H](Cc2cnc[nH]2)C(=O)N[C@@H](C(C)C)C(=O)N2CCC[C@H]2C(=O)N1)C(C)C)[C@@H](C)O)C(=O)N[C@@H](CO)C(=O)N[C@@H](Cc1ccccc1)C(=O)N[C@@H](Cc1ccc(O)cc1)C(=O)NCC(=O)O` (H-CGAGFHVPCYFVGRGTPISFYG-OH; disulfide 1-9): the result in data set [1], in data set [2], in [4], in data set [5], in [6] and in data set [7] was inactive. Further, the outcome in data set [8], in data set [9], in [10], in data set [11], in data set [12] and in [13] was inactive. Besides, the outcome in data set [15], in data set [17] and in [18] was inactive. The Stability entry in data set [19], in data set [22] and in data set [24] was “Unstable” throughout. Also, the MBC in [20] was found to be 62.5 µM (≈ 146 µg/mL). For the same molecule, the lowest concentration to inhibit growth in [21] (MIC) was 30 µM (≈ 70 µg/mL). For the same molecule, the viability at 24 h, up to 100 µM in data set [14] and in [16] was more than 90% each time. Besides, the inhibition entry in [23] is “inactive”.

On to `CC[C@H](C)[C@H](NC(=O)CNC(=O)[C@@H](NC(=O)[C@H](Cc1ccccc1)NC(=O)[C@H](Cc1ccc(O)cc1)NC(=O)[C@@H]1CSSC[C@H](N)C(=O)NCC(=O)N[C@@H](C)C(=O)NCC(=O)N[C@@H](CCCCN)C(=O)N[C@@H](C(C)C)C(=O)N2CCC[C@H]2C(=O)N1)C(C)C)C(=O)NCC(=O)N[C@H](C(=O)N1CCC[C@H]1C(=O)N[C@H](C(=O)N[C@@H](CO)C(=O)N[C@@H](Cc1ccccc1)C(=O)N[C@@H](CCC(=O)O)C(=O)NCC(=O)O)[C@@H](C)CC)[C@@H](C)O` (H-CGAGKVPCYFVGIGTPISFEG-OH; disulfide 1-8), for which the outcome in data set [1], in data set [2], in data set [3], in [4], in data set [5] and in [6] was inactive. Moreover, the outcome in data set [7], in data set [8], in data set [9], in data set [10], in [11] and in data set [12] was inactive. The outcome in data set [13], in data set [15], in data set [17] and in data set [18] was inactive. Moreover, the viability at 24 h, up to 100 µM in data set [14] and in data set [16] was 75% each time.

In the case of `CC[C@H](C)[C@H](NC(=O)CNC(=O)[C@@H](NC(=O)[C@H](Cc1ccccc1)NC(=O)[C@H](Cc1ccc(O)cc1)NC(=O)[C@@H]1CSSC[C@H](N)C(=O)NCC(=O)N[C@@H](C)C(=O)N[C@@H](CCCCN)C(=O)N[C@@H](Cc2cnc[nH]2)C(=O)N[C@@H](C(C)C)C(=O)N2CCC[C@H]2C(=O)N1)C(C)C)C(=O)NCC(=O)N[C@H](C(=O)N1CCC[C@H]1C(=O)N[C@H](C(=O)N[C@@H](CO)C(=O)N[C@@H](Cc1ccccc1)C(=O)N[C@@H](CCC(=O)O)C(=O)O)[C@@H](C)CC)[C@@H](C)O` (H-CGAKHVPCYFVGIGTPISFE-OH; disulfide 1-8), the outcome in data set [1], in data set [2], in data set [3], in [4], in data set [5] and in data set [6] was inactive. Also, the outcome in data set [7], in data set [8], in data set [9], in data set [10], in data set [11] and in data set [12] was inactive. The outcome in data set [13], in data set [15], in data set [17] and in data set [18] was inactive. In addition, in data set [14], the viability at 24 h, up to 100 µM was found to be 75%.

For `CC[C@H](C)[C@@H]1NC(=O)[C@@H]2CCCN2C(=O)CNC(=O)CNC(=O)[C@H](CCCNC(=N)N)NC(=O)CNC(=O)[C@H](C(C)C)NC(=O)[C@H](Cc2ccccc2)NC(=O)[C@H](Cc2ccc(O)cc2)NC(=O)[C@@H]2CSSC[C@H](NC(=O)[C@H](CCC(=O)O)NC1=O)C(=O)NCC(=O)N[C@@H](C)C(=O)NCC(=O)N[C@@H](Cc1cnc[nH]1)C(=O)N[C@@H](C(C)C)C(=O)N1CCC[C@H]1C(=O)N2` (cyclo(AGHVPCYFVGRGGPIECG); disulfide 6-17), the outcome in data set [1], in [2], in data set [3], in data set [4], in data set [5] and in data set [6] was inactive. Besides, the result in [7], in data set [8], in data set [9], in data set [10], in [11] and in [12] was inactive. Further, the result in data set [13], in [15], in data set [17] and in data set [18] was inactive. Further, the viability at 24 h, up to 100 µM in data set [14] and in data set [16] was more than 90% throughout.
